Screens from PubChem.
PMI activator = activators of human PMI, primary screen, biochemical, fluorescence intensity, near-Km mannose 6-phosphate. purified human PMI, coupled resazurin fluorescence, 20 min; hits give high values; 1 = vehicle control, 0 substrate-free wells. activation factor at 20 µM. 0.005% of 190,000 active. AID 1214, 2008;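 active = activation factor of 2 or more at 20 µM, relative to plate controls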
Target sequence (P34949 whole entry, looked up): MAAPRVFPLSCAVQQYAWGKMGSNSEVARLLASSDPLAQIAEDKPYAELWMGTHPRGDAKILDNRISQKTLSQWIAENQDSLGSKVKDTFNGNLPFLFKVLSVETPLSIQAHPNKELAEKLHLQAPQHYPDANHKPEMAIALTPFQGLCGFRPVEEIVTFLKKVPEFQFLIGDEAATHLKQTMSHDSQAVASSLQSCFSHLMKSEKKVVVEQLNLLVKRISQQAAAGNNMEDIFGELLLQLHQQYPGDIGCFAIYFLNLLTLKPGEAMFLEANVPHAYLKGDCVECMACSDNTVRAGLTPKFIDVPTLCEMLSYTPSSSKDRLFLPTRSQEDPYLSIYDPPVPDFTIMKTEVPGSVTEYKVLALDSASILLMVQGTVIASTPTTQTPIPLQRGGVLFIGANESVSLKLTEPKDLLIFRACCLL
HCT116 PTEN-null = growth suppression of PTEN-null HCT116, primary screen, cell-based, CellTiter-Glo. HCT116 PTEN-null viability, 60 h; hits give low values. viability, % at 10 µM. 1.2% of 140,000 active;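 active = viability at or below a set limit, 4 SD under the median of all tested compounds, cut at about 3.7% in these data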;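 note: PTEN knockout HCT116 line with beta catenin targeted HCT116 as companion control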
HCT116 bCat-KO = primary screen for growth suppressors in beta-catenin knockout HCT116 cells (colon tumor, human); AID 818, 2007; HCT116 beta-catenin knockout viability, CellTiter-Glo, 60 h; hits give low values; viability, % at 10 µM; 1.5% of 140,000 active;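 active = viability at or under a set limit, the compound median less 4 SD, cut at about 6% in these data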;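 note: 0% = Hyamine 1622 control at 20 µM and 100% = untreated cell control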
L major viab = Leishmania major promastigote growth inhibition, primary screen | Leishmania major promastigotes, resazurin fluorescence viability | inhibition, % at 10 µM | 9% of 200,000 active | AID 1063, 2008; in the data active = inhibition above about 50%;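 note: promastigotes grown with compound for 44 hours at 28 °C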
PMI act hi M6P = human PMI activators, high substrate, primary screen, biochemical, fluorescence intensity, near-saturating mannose 6-phosphate; Mannose-6-phosphate isomerase (Homo sapiens), P34949; coupled PMI enzyme assay, resazurin fluorescence, 20 min; hits give high values; 1 = untreated enzyme, 0 = substrate-free blank; activation factor at 20 µM; 0.34% of 190,000 active; AID 1216, 2008;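 active = activation factor of 2 or more at 20 µM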
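Test system – human PMI in coupled enzyme assay · Timing – 20 min incubation at room temperature · Detection – Diaphorase-driven resazurin-to-resorufin fluorescence, excitation 544, emission 590 nm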
Starred values were filed as active, the others as inactive; . = no result given. Shown are actives, neighbours in structure and some others; about 9.6% of the full set was active somewhere.

SMILES	PMI activator	HCT116 PTEN-null	HCT116 bCat-KO	L major viab	PMI act hi M6P
N#CC1=C(c2ccc(-c3ccccc3)cc2)COC1=O	1.7	.	.	-9	2.4*
Clc1ccc(CN(Cc2ccccc2)C(c2cccs2)c2nnnn2C2CCCC2)cc1 (configuration not stated)	0.9	48	23	87*	1
COc1cc(S(=O)(=O)N(Cc2ccco2)C2CCCC2)ccc1-n1cnnn1	1.1	88	86	71*	1.1
COc1cccc(C(=O)N/N=C/C(Br)=C/c2ccccc2)c1	0.8	1.7*	2.8*	48	0.9
C=CC[n+]1c(-c2ccc(Cl)cc2Cl)csc1Nc1c(C)n(C)n(-c2ccccc2)c1=O	1	.	.	29	0.9
CCSc1nc2c(sc3ccccc32)c(=O)n1C(C)C	1	88	96	-2	1.1
O=C(Nc1ccc(OC(F)F)c(Cl)c1)Nc1ccc2c(c1)OCO2	0.8	54	65	5	0.8
Cc1ccc(Nc2c(-c3ccccn3)nc3cc(C)ccn23)cc1	1.3	.	.	101*	1.3
CN1CCN(C(=O)C2=C[C@@H](c3coc4ccccc4c3=O)C[C@@H](OCCCCO)O2)CC1	1	.	.	-2	1
COc1cccc2sc(Nc3nnc(-c4cccs4)o3)nc12	1.3	8	2.6*	96*	1.2
Cc1nn(-c2ccccc2)c(N2CCCC2)c1/C=N/NC(=S)Nc1ccccc1C(F)(F)F	0.9	52	57	99*	0.9
CCN(CC)C(=O)c1sc(NC(=O)C(C)C)c(C#N)c1C	0.9	.	.	-1	0.9
CC(=O)Nc1ccc(S(=O)(=O)n2cnc3ccccc32)cc1	1	102	104	-4	1.1
N#C/C(=C\c1ccco1)C(=O)NCc1ccccc1	1	.	.	-5	1
Cc1cc(C)c2c(N)c(C(=O)N3CCCCCC3)sc2n1	1.8	107	102	-5	2.3*
NC(=O)c1nsc(C(=O)N(c2cccc(F)c2)C(C(=O)NCC2CCCO2)c2cccs2)c1N (configuration not stated)	1	.	.	29	1
CCN(CC)c1ccc(/C=C/C(=O)c2ccc(Br)cc2)cc1	0.9	72	84	-4	1
CCCCOC(=O)Cn1c(=N)n(CCN2CCOCC2)c2ccccc21	.	.	.	10	.
Cc1ccsc1/C=C/C1=Cc2c(sc(NC(=O)CSc3n[nH]c(N)n3)c2C#N)C(C)(C)C1	1.4	74	75	100*	1.8
Cc1nonc1C(=O)N/N=C/c1ccc([N+](=O)[O-])o1	1.3	.	.	94*	0.8
COc1ccccc1Cc1nc2ccccc2n1S(=O)(=O)c1ccc(Cl)cc1	1.1	90	76	75*	1
O=C1CC(Sc2nnnn2-c2ccccc2)C(=O)N1c1cccc(Cl)c1 (configuration not stated)	0.9	105	106	71*	1.1
COc1ccc(CC(C)N2CCN(Cc3ccccc3)CC2)c(OC)c1 (configuration not stated)	1	66	62	95*	1.1
CCN1CC=C2C(C#N)=C(N)C(C#N)(C#N)C(c3cc(Cl)ccc3Cl)C2C1 (configuration not stated)	0.8	73	89	65*	0.6
CC(C)(C)CC(C)(C)NCC(O)COc1ccc2c(c1)CCC2 (configuration not stated)	.	.	.	100*	.
SMILES	PMI activator	HCT116 PTEN-null	HCT116 bCat-KO	L major viab	PMI act hi M6P
Cc1ccc(C2=NN3C(C2)c2ccccc2OC32C(=O)Nc3ccccc32)cc1 (configuration not stated)	0.9	44	33	100*	0.9
O=C(COc1ccc([N+](=O)[O-])cc1Cl)NCCc1ccccc1	1.1	90	97	46	1.1
Cn1c(N=Nc2ccccc2)nc2ccccc21	1.4	22	15	53*	1.4
COc1ccc(Cn2nnnc2CN(Cc2cc3cccc(C)c3[nH]c2=O)C2CCCC2)cc1	1	82	93	34	1
N#Cc1cccc(S(=O)(=O)NCC(=O)OCC(=O)c2ccc[nH]2)c1	0.9	.	.	2	1
CNC(=S)N1CCC(c2nc3ccccc3s2)CC1	0.8	.	.	-8	0.9
CCOC(=O)C1(C)/C(=N/Nc2ccccc2)C(=O)C(=O)N1c1ccccc1 (configuration not stated)	1.7	101	97	1	2.1*
C=CCOc1c(Br)cc(CNn2nnnc2N)cc1OC	1	97	85	101*	1
CN1CCN(C(=O)CC2(CC(=O)O)CCCC2)CC1	1	.	.	-9	1
CC(C)CC(C(=O)NC1CCCC1)N(Cc1cccs1)C(=O)c1snc(C(N)=O)c1N (configuration not stated)	0.9	80	84	93*	0.9
Cc1c(Cl)cccc1NC(=O)c1ccc(-n2ccnc2)nc1	1.1	86	96	-8	1
C#CC[N+](C)(C)CC#Cc1ccc(Cl)cc1	0.9	63	67	-5	1
COc1ccc(N=c2oc3c(OC)cccc3cc2C(=O)NCc2ccco2)c(OC)c1	0.8	4	1.8*	4	0.8
CCCc1ccc(C2C3=C(CC(C)(C)CC3=O)NC3=C2C(=O)c2ccccc23)cc1 (configuration not stated)	0.9	9	18	88*	0.9
Cc1ccc(N2CC(C(=O)Nc3nnc(SCC(=O)Nc4cc(C)on4)s3)CC2=O)cc1 (configuration not stated)	1.1	86	85	60*	1.1
Cc1cc(C)n2nc(SCc3nnc(SCCCCl)o3)nc2n1	1	91	72	0	1
COc1ccc(N2C(=O)CCC(C(=O)NCCCN3CCC(C)CC3)C2c2ccc(OC)c(OC)c2)cc1 (configuration not stated)	1	.	.	-4	1
O=C(CSc1nnc(-c2cccnc2)n1Cc1ccco1)c1ccccc1	0.9	87	87	-7	1
CCCCNc1nc(=S)n(-c2ccccc2)c(C)c1C(C)=O	0.9	.	.	-1	0.9
O=C(CSc1ncc(-c2ccc(F)cc2)n1Cc1ccco1)Nc1ccc2c(c1)OCO2	0.8	69	65	60*	1
CCN(CC)CCOC(=O)c1ccc(NC(=O)c2ccc(Cl)c(S(=O)(=O)N3CCCCCC3)c2)cc1	1.1	.	.	-3	1.1
O=C(Nc1cnn(Cc2ccc(F)cc2)c1)C(c1ccccc1)c1ccccc1	0.8	92	86	51*	1
O=S(=O)(NC12CC3CC(CC(C3)C1)C2)c1ccc(F)cc1	0.9	80	78	1	0.9
